Experiments:
[1] = biological target: T1, Prostaglandin E synthase (Homo sapiens) (UniProt O14684); test: Inhibition of mPGES-1 derived from IL1beta and TNFalpha stimulated human HeLa cells microsomal fraction using PGH2 as substrate at 1 uM preincubated for 30 mins prior to substrate addition measured after 1 min by LC-MS/MS analysis relative to control
T1 sequence (whole entry): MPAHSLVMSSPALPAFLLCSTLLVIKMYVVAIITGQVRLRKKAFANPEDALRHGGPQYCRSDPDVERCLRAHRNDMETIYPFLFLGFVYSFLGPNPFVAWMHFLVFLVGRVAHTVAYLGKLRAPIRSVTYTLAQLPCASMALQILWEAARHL
How it was run: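 Microsomes were pelleted by ultracentrifugation and resuspended in buffer with 2.5 mM GSH; protein was measured by Bradford. PGE₂ was read by LC-MS/MS after solid-phase extraction with deuterated standards; n ≥ 3.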

Prostaglandin E synthase = biological target: T2, Prostaglandin E synthase (Homo sapiens, UniProt O14684); test: Inhibition of human recombinant mPGES-1
T2 sequence (O14684 whole entry): T1 sequence (whole entry)

[2] = Inhibition of rat recombinant mPGES-1
[3] = biological target: T1, Prostaglandin E synthase (Homo sapiens); test: Inhibition of mPGES-1 in IL1beta and TNFalpha-stimulated human HeLa cells assessed as PGE2 level after 24 hrs by LC-MS/MS analysis; type: cell-based
How it was run: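 HeLa cells (2 × 10⁴) were grown 24 h at 37 °C. The medium was then replaced with IL-1β (1 ng/mL) + TNFα (5 ng/mL), or PBS for unstimulated controls, together with compound at 1, 10 or 100 μM, or DMSO, for 24 h at 37 °C. Supernatant PGE₂ was quantified by LC-MS/MS after solid-phase extraction with deuterated standards. Inhibition is percent of DMSO control corrected for unstimulated background, SEM, n ≥ 3.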

| inhibition [1] [%] | Structure (SMILES) | also measured |
| --- | --- | --- |
| 61.3 | CCCc1nc2ccc(NC(=O)c3c(Cl)cccc3Cl)cc2c(=O)n1Cc1cccc(Cl)c1 | – |
| < 0 | O=C(Cn1cnc2ccccc2c1=O)Nc1ccccc1Cl | – |
| < 0 | O=C1NC(c2ccccc2Cl)Oc2ccccc21 (configuration not stated) | – |
| 14.8 | CCCc1nc2ccc(NC(C)=O)cc2c(=O)n1Cc1ccc(-c2cccc(Cl)c2)cc1 | – |
| 14.1 | CCCc1nc2ccc(NC(=O)Nc3ccccc3Cl)cc2c(=O)n1Cc1ccccc1Cl | – |
| – | O=C(Nc1ccc(-c2ccc(Cl)c(Cl)c2)cc1)C1=C(O)c2ccccc2S(=O)(=O)N1 | IC50 (Prostaglandin E synthase): 16.5 nM; IC50 [2]: 1080 nM |
| 15.9 | CCCc1nc2ccc(NC(=O)C3CC3)cc2c(=O)n1Cc1ccc(-c2cccc(OC)c2)cc1 | – |
| < 0 | O=C(Nc1ccc2nc(C3CC3)n(Cc3ccccc3)c(=O)c2c1)c1cccnc1 | – |
| – | Cc1ccc(-c2cc(C(F)(F)F)nn2-c2ccc(S(N)(=O)=O)cc2)cc1 | inhibition [3]: Dose-dependent effect |
| 15.6 | CCCc1nc2ccc(NC(=O)c3cccs3)cc2c(=O)n1Cc1ccc(-c2cccc(Cl)c2)cc1 | – |
| 15.3 | CCCc1nc2ccc(NC(=O)c3ccccc3)cc2c(=O)n1Cc1ccc(-c2cccc(Cl)c2)cc1 | – |

— ChEMBL document CHEMBL2046422, “Structure-activity relationship of nonacidic quinazolinone inhibitors of human microsomal prostaglandin synthase 1 (mPGES 1)” (J Med Chem, 2012)
